Test results published in ChEMBL document CHEMBL4359825, “Synthesis of novel S-linked dihydroartemisinin derivatives and evaluation of their anticancer activity” (Eur J Med Chem, 2019).
Active and inactive are the calls of the source. The rule behind the calls is not given here.

Tests used:
PC-3 [1] = assay: Induction of cell death in human PC3 cells at 10 uM measured after 72 hrs by propidium iodide staining based flow cytometry analysis (reference value: 0.5 %); type: functional
How it was run: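 PC-3 cells in six-well plates exposed to 3 or 10 μM for 72 h, 0.1% DMSO vehicle as control; cells harvested, PBS-washed, stained with propidium iodide (5 μg/mL) 20 min at 4 °C; percentage dead cells read by flow cytometry; t-test against vehicle.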

PC-3 [2] = assay: Induction of apoptosis in human PC3 cells assessed as decrease in pro-caspase-9 level after 72 hrs by Western blot analysis; type: functional, cell-based
How it was run: (§1)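 Western blot: PC-3 seeded 1.25 × 10^5/well, exposed to 0.1–10 μM for 72 h. Lysed in 2× SDS buffer and sonicated; 20–25 μg protein run on 12% SDS gel, transferred to PVDF, blocked in 5% BSA/TBST. Primary antibodies overnight, secondary 1 h; ECL detection, β-actin loading control.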

PC-3 [3] = assay: Antimetastatic activity against human PC3 cells assessed as inhibition of MMP-2 at 3 to 10 uM measured after 48 hrs by gelatin zymography; type: functional, cell-based
How it was run: (§2)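 PC-3 monolayers scratched, then treated with 3 or 10 μM for 48 h in serum-containing medium, then 24 h in serum-free medium. Conditioned medium run non-reduced on 7.5% SDS-PAGE containing gelatin 4 mg/mL. Gel washed in 2.5% Triton X-100, incubated 24 h at 37 °C in Tris pH 7.5 with CaCl2/ZnCl2, Coomassie stained; lysis seen as clear bands.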

PC-3 [4] = assay: Antimetastatic activity against human PC3 cells assessed as inhibition of MMP-9 at 3 to 10 uM measured after 48 hrs by gelatin zymography; type: functional, cell-based; how it was run: as §2
PC-3 [5] = assay: Downregulation of cyclinB1 mRNA expression in human PC3 cells at 3 to 10 uM measured after 72 hrs by TRIzol dye based RT-PCR analysis; type: functional, cell-based
How it was run: (§3)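 PC-3 (1.25 × 10^5/well) treated 72 h with 3 or 10 μM. Total RNA extracted with TRIzol; cDNA made from 2 μg RNA. SYBR qPCR: 95 °C 10 min, then 40 cycles of 95 °C/60 °C. Expression normalised to GAPDH by 2^-ΔΔCt; three experiments.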

PC-3 [6] = assay: Anticlonogenic activity against human PC3 cells assessed as reduction in colony formation incubated for 72 hrs supplemented with fresh medium containing measured after 15 days by colony formation assay; type: functional, cell-based
How it was run: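 Clonogenic assay: PC-3 seeded at 500 cells/well in six-well plates, allowed to adhere overnight, then treated. Medium and compound renewed every 72 h over 15 days. Colonies fixed with 3.7% formaldehyde for 20 min, stained with 0.4% crystal violet and counted. Three experiments, each in quadruplicate, expressed as fold change versus control.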

PC-3 [7] = assay: Downregulation of PCNA mRNA expression in human PC3 cells at 3 to 10 uM measured after 72 hrs by TRIzol dye based RT-PCR analysis; type: functional, cell-based; how it was run: as §3
PC-3 [8] = assay: Cell cycle arrest in human PC3 cells assessed as accumulation at S phase at 3 uM measured after 48 hrs by RNase/propidium iodide staining based flow cytometry analysis (reference value: 22.40 %); type: functional
PC-3 [9] = assay: Induction of apoptosis in human PC3 cells assessed as nuclear condensation at 3 to 10 uM after 72 hrs by Hoechst 33342 staining based fluorescence microscopy; type: functional, cell-based
How it was run: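 PC-3 cells treated 72 h with 3 or 10 μM, stained with Hoechst 33342 for 15 min at room temperature in the dark, washed with PBS, and nuclei examined by fluorescence microscopy for condensation.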

PC-3 [10] = assay: Induction of apoptosis in human PC3 cells assessed as decrease in pro-caspase-3 level after 72 hrs by Western blot analysis; type: functional, cell-based; how it was run: as §1
PC-3 [11] = assay: Cell cycle arrest in human PC3 cells assessed as accumulation at G0/G1 phase at 3 uM measured after 48 hrs by RNase/propidium iodide staining based flow cytometry analysis (reference value: 42.59 %); type: functional
HeLa = assay: Anticancer activity against human HeLa cells assessed as cell viability measured after 72 hrs by MTT assay (reference value: 100 +/- 11.5 %); type: functional; design: concentration or dose not given beside the values
PC-3 [12] = assay: Antimigratory activity against human PC3 cells assessed as reduction in cell migration at 3 to 10 uM measured after 48 hrs by transwell assay; type: functional, cell-based
How it was run: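 Transwell migration through 8.0 μm polycarbonate membranes: 40,000 PC-3 cells in serum-free medium in the upper chamber with 3 or 10 μM; RPMI-1640 with 10% FBS below. After 48 h, non-migrated cells swabbed off. Migrated cells fixed in 75% ethanol for 10 min, Hoechst stained and counted per field versus DMSO.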

PC-3 [13] = assay: Antiproliferative activity against human PC3 cells assessed as reduction in cell viability upto 10 uM incubated for 24 hrs by MTT assay; type: functional, cell-based
PC-3 [14] = assay: Induction of apoptosis in human PC3 cells assessed as cell shrinkage at 3 to 10 uM after 72 hrs by phase contrast microscopy; type: functional, cell-based
How it was run: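 PC-3 cells in exponential growth exposed to 3 or 10 μM for 72 h, washed gently with PBS, and apoptotic morphology recorded by phase-contrast microscopy.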

MDA-MB-231 = assay: Anticancer activity against human MDA-MB-231 cells assessed as cell viability measured after 72 hrs by MTT assay (reference value: 100 +/- 20.0 %); type: functional; design: concentration or dose not given beside the values
A-431 = assay: Anticancer activity against human A431 cells assessed as cell viability measured after 72 hrs by MTT assay (reference value: 100 +/- 11.7 %); type: functional; design: concentration or dose not given beside the values
PC-3 [15] = assay: Induction of apoptosis in human PC3 cells assessed as upregulation of Bax expression measured after 72 hrs by Western blot analysis; type: functional, cell-based; how it was run: as §1
PC-3 [16] = assay: Anticancer activity against human PC3 cells assessed as reduction in cell viability measured after 72 hrs by MTT assay; type: functional, cell-based; settings: PC-3, 72 h
PC-3 [17] = assay: Downregulation of Pin1 in human PC3 cells harboring siRNA measured after 72 hrs by Western blot analysis; type: functional, cell-based
How it was run: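 PC-3 cells (1.5 × 10^5/well) transfected with Pin1 siRNA (25 nM) using Lipofectamine RNAiMAX in Opti-MEM, alone or with test agent, for 72 h. Pin1 assessed by western blot with β-actin loading control.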

[18] = molecular target: Peptidyl-prolyl cis-trans isomerase NIMA-interacting 1 (Homo sapiens) (UniProt Q13526); assay: Inhibition of Pin1 in human PC3 cells assessed as downregulation of cyclin D1 measured after 72 hrs by Western blot analysis; type: cell-based
How it was run: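 PC-3 cells (1.25×10^5 per well) exposed 72 h to 0.1, 0.3, 1, 3 or 10 μM; lysed in 2× SDS buffer, sonicated, BCA-quantified; 20-25 μg protein on 12% SDS gel, PVDF, 5% BSA block, primary antibody overnight, secondary 1 h; ECL detection, β-actin loading control.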

PC-3 [19] = assay: Cell cycle arrest in human PC3 cells assessed as accumulation at G2/M phase at 3 uM measured after 48 hrs by RNase/propidium iodide staining based flow cytometry analysis (reference value: 34.95 %); type: functional
PC-3 [20] = assay: Downregulation of cMyc in human PC3 cells at 3 to 10 uM measured after 72 hrs by Western blot analysis; type: functional, cell-based; how it was run: as §1
PC-3 [21] = assay: Induction of apoptosis in human PC3 cells assessed as down-regulation of BCL-xL expression measured after 72 hrs by Western blot analysis; type: functional, cell-based; how it was run: as §1

Peptidyl-prolyl cis-trans isomerase NIMA-interacting 1 (Homo sapiens), sequence (Q13526 whole entry): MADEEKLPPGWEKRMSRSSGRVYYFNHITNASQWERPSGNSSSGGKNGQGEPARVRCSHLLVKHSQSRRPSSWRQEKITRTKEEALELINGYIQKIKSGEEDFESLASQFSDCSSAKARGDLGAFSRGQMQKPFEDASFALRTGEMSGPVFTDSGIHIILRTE

SMILES: COC(=O)Cc1ccc(S[C@@H]2O[C@@H]3O[C@@]4(C)CC[C@H]5[C@H](C)CC[C@@H]([C@H]2C)[C@@]35OO4)cc1
- Activity (PC-3 [1]): 28.9%
- Activity (PC-3 [2]): Dose-dependent effect
- inhibition (PC-3 [3]): Dose-dependent effect
- inhibition (PC-3 [4]): Dose-dependent effect
- Activity (PC-3 [5]): Active
- Activity (PC-3 [6]): Dose-dependent effect
- Activity (PC-3 [7]): Active
- Activity (PC-3 [8]): 13.26%
- Activity (PC-3 [9]): Active
- Activity (PC-3 [10]): Dose-dependent effect
- Activity (PC-3 [11]): 54.49%
- Activity (HeLa): 43%
- Activity (PC-3 [12]): Active
- Activity (PC-3 [13]): inactive
- Activity (PC-3 [14]): Active
- Activity (MDA-MB-231): 45%
- Activity (A-431): 35%
- Activity (PC-3 [15]): Dose-dependent effect
- IC50 (PC-3 [16]): 6.13 µM
- Activity (PC-3 [17]): Active
- inhibition [18]: Dose-dependent effect
- Activity (PC-3 [19]): 32.24%
- Activity (PC-3 [20]): Active
- Activity (PC-3 [21]): Dose-dependent effect
